# Results published in ChEMBL document CHEMBL4613249, “Serendipitous Discovery of Leucine and Methionine Depletion Agents during the Search for Polyamine Transport Inhibitors” (J Med Chem, 2020).
# The source made the active and inactive calls. The calls are words filed in the database; no cut-off is given here.
# Key:
# CHO-K1 [1] = assay: Cytotoxicity against CHOK1 cells assessed as effect on cell growth up to 6 uM measured after 48 hrs by MTS assay; format: cell-based, Cricetulus griseus; conditions: chinese hamster, cho-k1, 48 h
# CHO-K1 [2] = assay: Inhibition of polyamine transporter in CHOK1 cells assessed as rescue of 2.4 uM N-(anthracenylmethyl) homospermidine-induced toxicity by measuring cell growth at 7 uM measured after 48 hrs in presence of amine oxidase suppressor aminoguanidine by MTS assay (reference value: 23%); format: cell-based; set-up: scale not given: the % may be the effect or the level left; conditions: Cricetulus griseus
# Procedure, shortened: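 CHO K1 cells (1000 cells/well, aminoguanidine 1 mM preincubation) were given a toxic Ant-44 dose (2.4 μM) with candidate compound at 5 or 7 μM. Cells were incubated 48 h at 37°C, and relative growth versus untreated control was read by MTS.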
# CHO-K1 [3] = assay: Cytotoxicity against CHOK1 cells assessed as effect on cell growth at < 7 uM measured after 48 hrs by MTS assay; format: cell-based, Cricetulus griseus; conditions: chinese hamster, cho-k1, 48 h
# L3.6pl [4] = assay: Cytotoxicity against human L3.6PL cells assessed as reduction in cell viability measured after 72 hrs by MTS assay; format: cell-based
# Procedure, shortened: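 L3.6pl cells, 500 cells/well in RPMI 1640 with 10% FBS and 250 μM aminoguanidine, plated overnight. Compound in PBS added, then 72 h at 37°C. MTS absorbance at 490 nm. IC50 is the dose giving 50% relative growth versus untreated control. Run twice in triplicate.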
# L3.6pl [5] = assay: Effect on polyamine level in human L3.6PL cells assessed as decrease in intracellular spermine level at 2 to 7 uM measured after 72 hrs in presence of amine oxidase suppressor aminoguanidine by LCMS analysis; format: functional, cell-based; conditions: in the assay text read “by N-dansylation and HPLC analysis” for “by LCMS analysis”
# Procedure, shortened: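 L3.6pl cells, 50,000 cells/mL in 10 mL per Petri dish with 1 mM aminoguanidine, plated overnight. Dosed with compound at 2, 5 or 7 μM from PBS stocks, then 72 h at 37°C. Intracellular polyamines measured by N-dansylation and HPLC, in duplicate, as nmol/mg protein against a parallel untreated control.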
# L3.6pl [6] = assay: Effect on polyamine level in human L3.6PL cells assessed as putrescine level per mg protein in supernatant at 5 uM measured after 72 hrs in presence of amine oxidase suppressor aminoguanidine by LCMS analysis (reference value: 977 +/- 522 pmol/mg); format: functional
# L3.6pl [7] = assay: Effect on polyamine level in human L3.6PL cells assessed as spermidine level per mg protein in supernatant at 5 uM measured after 72 hrs in presence of amine oxidase suppressor aminoguanidine by LCMS analysis (reference value: 339 pmol/mg); format: functional
# L3.6pl [8] = assay: Effect on polyamine level in human L3.6PL cells assessed as spermine level per mg protein in supernatant at 2 uM measured after 72 hrs in presence of amine oxidase suppressor aminoguanidine by LCMS analysis (reference value: 6152 +/- 5596 pmol/mg); format: functional
# L3.6pl [9] = assay: Effect on polyamine level in human L3.6PL cells assessed as acetyl spermine level per mg protein in supernatant at 2 uM measured after 72 hrs in presence of amine oxidase suppressor aminoguanidine by LCMS analysis (reference value: 77 +/- 43 pmol/mg); format: functional
# L3.6pl [10] = assay: Effect on polyamine level in human L3.6PL cells assessed as agmatine level per mg protein in supernatant at 2 uM measured after 72 hrs in presence of amine oxidase suppressor aminoguanidine by LCMS analysis (reference value: 101 pmol/mg); format: functional
# L3.6pl [11] = assay: Effect on polyamine level in human L3.6PL cells assessed as leucine level per mg protein in supernatant at 5 uM measured after 72 hrs in presence of amine oxidase suppressor aminoguanidine by LCMS analysis (reference value: 18009 +/- 9061 pmol/mg); format: functional
# L3.6pl [12] = assay: Effect on polyamine level in human L3.6PL cells assessed as methionine level human L3.6PL cells assessed per mg protein in supernatant at 5 uM pretreated with aminoguanidine for 24 hrs followed by compound treatment after 72 hrs by LCMS analysis (reference value: 22834 +/- 1984 pmol/mg); format: functional
# L3.6pl [13] = assay: Effect on polyamine level in human L3.6PL cells assessed as phenylalanine level per mg protein in supernatant at 2 uM measured after 72 hrs in presence of amine oxidase suppressor aminoguanidine by LCMS analysis (reference value: 14299 +/- 7194 pmol/mg); format: functional
# [14] = biological target: Large neutral amino acids transporter small subunit 1 (Homo sapiens) (UniProt Q01650); assay: Inhibition of LAT1-mediated amino acid transport in human L3.6PL cells assessed as reduction in intracellular leucine level by measuring leucine level per mg protein in cell lysate at 2 uM measured after 72 hrs by LCMS analysis (reference value: 232 +/- 10 pmol/mg); format: cell-based
# Sequence of Large neutral amino acids transporter small subunit 1 (Homo sapiens) (Q01650 whole entry): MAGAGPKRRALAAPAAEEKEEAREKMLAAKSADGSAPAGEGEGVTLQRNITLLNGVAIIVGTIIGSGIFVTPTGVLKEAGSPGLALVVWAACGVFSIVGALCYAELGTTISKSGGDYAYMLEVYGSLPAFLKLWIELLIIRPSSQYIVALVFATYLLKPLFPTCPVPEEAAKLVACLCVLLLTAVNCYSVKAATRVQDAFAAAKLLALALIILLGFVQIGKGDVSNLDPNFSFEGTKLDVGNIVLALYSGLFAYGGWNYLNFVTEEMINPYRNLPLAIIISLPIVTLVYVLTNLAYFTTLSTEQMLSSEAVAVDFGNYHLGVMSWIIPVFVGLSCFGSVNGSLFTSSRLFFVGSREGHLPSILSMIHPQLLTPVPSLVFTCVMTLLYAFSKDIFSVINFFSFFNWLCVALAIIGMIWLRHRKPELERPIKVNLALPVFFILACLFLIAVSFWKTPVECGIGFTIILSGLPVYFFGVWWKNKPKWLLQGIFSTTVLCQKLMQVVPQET
# Procedure, shortened: (§1)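 L3.6pl cells (50,000 cells/mL, 10 mL, 1 mM aminoguanidine) were seeded in poly-lysine-treated 9 cm dishes and incubated overnight at 37°C. They were then dosed with compound at 2, 5 or 7 μM from PBS stocks (2, 5, 7 mM) and incubated 72 h. Runs were done in triplicate, with amino acid levels per mg protein.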
# [15] = biological target: Large neutral amino acids transporter small subunit 1 (Homo sapiens) (UniProt Q01650); assay: Inhibition of LAT1-mediated amino acid transport in human L3.6PL cells assessed as reduction in intracellular leucine level by measuring leucine level per mg protein in cell lysate at 7 uM measured after 72 hrs by LCMS analysis (reference value: 232 +/- 10 pmol/mg); format: cell-based; procedure, shortened: as §1
# [16] = biological target: Large neutral amino acids transporter small subunit 1 (Homo sapiens) (UniProt Q01650); assay: Induction of LAT1-mediated polyamine efflux in aminoguanidine pretreated human L3.6PL cells assessed as reduction in cell viability at 5 uM measured after 72 hrs in presence of putrescine by MTS assay; format: cell-based
# Procedure, shortened: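 L3.6pl cells pre-incubated 24 h with 250 μM aminoguanidine. Then given increasing compound plus putrescine, spermidine or spermine, each fixed at 1 or 5 μM, for 72 h at 37°C. Growth by MTS relative to untreated control.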
# CHO-MG [17] = assay: Induction of polyamine efflux in aminoguanidine pretreated CHO-MG cells assessed as reduction in cell viability measured after 72 hrs in presence of putrescine by MTS assay; format: ADME, cell-based, Cricetulus griseus; conditions: chinese hamster
# CHO-MG [18] = assay: Induction of polyamine efflux in aminoguanidine pretreated CHO-MG cells assessed as reduction in cell viability measured after 72 hrs in presence of spermidine by MTS assay; format: ADME, cell-based, Cricetulus griseus; conditions: chinese hamster
# CHO-MG [19] = assay: Induction of polyamine efflux in aminoguanidine pretreated CHO-MG cells assessed as reduction in cell viability measured after 72 hrs in presence of spermine by MTS assay; format: ADME, cell-based, Cricetulus griseus; conditions: chinese hamster
# L3.6pl [20] = assay: Effect on polyamine level in human L3.6PL cells assessed as decrease in intracellular putrescine level at 1 uM measured after 72 hrs in presence of amine oxidase suppressor aminoguanidine and Ant-44 by LCMS analysis; format: functional, cell-based
# Procedure, shortened: (§2)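 L3.6pl cells dosed with Ant-44 fixed at 2 μM plus increasing compound for 72 h at 37°C. Intracellular polyamines and Ant-44 given as nmol/mg protein, in duplicate, with a parallel untreated control.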
# L3.6pl [21] = assay: Effect on polyamine level in human L3.6PL cells assessed as decrease in intracellular spermine level at 1 uM measured after 72 hrs in presence of amine oxidase suppressor aminoguanidine and Ant-44 by LCMS analysis; format: functional, cell-based; procedure, shortened: as §2
# L3.6pl [22] = assay: Effect on polyamine level in human L3.6PL cells assessed as glutamic acid level per mg protein in supernatant at 2 uM measured after 72 hrs in presence of amine oxidase suppressor aminoguanidine by LCMS analysis (reference value: 23412 +/- 3983 pmol/mg)
smiles,measurement,setting,value
CC(C)CCN1CCN([C@@H](CNCc2ccccc2)CC2CCCCC2)C[C@@H]1CC(C)C,Activity,CHO-K1 [1],Non-Toxic
same,Activity,CHO-K1 [2],3%
same,Activity,CHO-K1 [3],Non-Toxic
same,IC50,L3.6pl [4],5.9 µM
same,Activity,L3.6pl [5],Active
same,Activity,L3.6pl [6],2224 pmol/mg
same,Activity,L3.6pl [7],167 pmol/mg
same,Activity,L3.6pl [8],2532 pmol/mg
same,Activity,L3.6pl [9],49 pmol/mg
same,Activity,L3.6pl [10],297 pmol/mg
same,Activity,L3.6pl [11],202092 pmol/mg
same,Activity,L3.6pl [12],64036 pmol/mg
same,Activity,L3.6pl [13],11954 pmol/mg
same,Activity,[14],152 pmol/mg
same,Activity,[15],77 pmol/mg
same,Activity,[16],Active
same,Activity,CHO-MG [17],Active
same,Activity,CHO-MG [18],Active
same,Activity,CHO-MG [19],Active
same,Activity,L3.6pl [20],Active
same,Activity,L3.6pl [21],Active
same,Activity,L3.6pl [22],20231 pmol/mg
